According to the array DNA melting data of Ke et al. (doi:10.1101/2024.01.08.574731):

Experiments:
[1] = folding enthalpy; higher = less favourable; fluorescence melt of hairpins on a sequencing array, two-state fit; conditions: sodium 0.088 M
Outline: (§1)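 Folding enthalpy and melting temperature were estimated with bootstrapped two-state fits and combined across four replicates by inverse-variance weighting, with fitted temperatures raised by 9.35 °C to match UV melts. The data were Cy3 fluorescence of library hairpins, with annealed Cy3 and quencher oligos, on a sequenced MiSeq flow cell in 50 mM Na-HEPES pH 8.0, 25 mM NaCl, imaged in 2.5 °C steps up to 60 °C and normalised to pre-quench Cy3 and control constructs.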

[2] = melting temperature; fluorescence melt of hairpins on a sequencing array, two-state fit, raised by 9.35 °C to match UV melts; conditions: sodium 0.088 M
Outline: as §1

| Sequence | folding enthalpy [1] [kcal/mol] | Tm [2] [°C] |
| --- | --- | --- |
| GCTGGTCGAAAGACGAGC (((.(((....))).))) | -54.3 | 54.5 |
| GCTGGTGGAAACGTCAGC ((((..(....)..)))) | -23.9 | 43.3 |
| GCTGTACGAAAGTAGAGC (((.(((....))).))) | -35.3 | 51.7 |
| GCTGTAGGAAACTACAGC (((((((....))))))) | -44.6 | 63.3 |
| GCTGTAGGAAACTACGGC ((.((((....)))).)) | -42.9 | 53.3 |
| GCTGTAGGAAACTATAGC (((.(((....))).))) | -28.3 | 43.7 |
| GCTGTCGAAAGACTCAGC ((((((....)))..))) | -18.7 | 40.5 |
| GCTGTGCGAAAGCAGTGC ((..(((....)))..)) | -15.8 | 46.6 |
| GCTGTGCGAAAGCGCGGC ((.(.((....)).).)) | -25.3 | 66.6 |
| GCTGTGCGAAAGCTCCGC ((.(.((....)).).)) | -14.5 | 40 |
| GCTGTGCGAAAGCTGAGC (((..((....))..))) | -16.6 | 49.1 |
| GCTGTGGCGAAAGCCAGC (((..(((....)))))) | -13.8 | 52.2 |
| GCTGTGGGAAACCACAAC (.(((((....))))).) | -15.8 | 39.2 |
| GCTGTTGGAAACAACAAC (.(((((....))))).) | -15.9 | 35.2 |
| GCTGTTGGAAACAATAGC (((.(((....))).))) | -31.9 | 47.9 |
| GCTGTTGGAAACAGTAGC (((..((....))..))) | -11.9 | 41.6 |
| GCTTAACGAAAGTTAGC (((.(((....)))))) | -21.7 | 44.9 |
| GCTTAACGAAAGTTCAGC (((.(((....))).))) | -31.6 | 44.4 |
| GCTTAAGCGAAAGCTAGC (((..(((....)))))) | -17.6 | 40.5 |
| GCTTAAGGAAACCTAAGC (((((.(....).))))) | -22.8 | 35.7 |
| GCTTACACGAAAGTGAGC (((..(((....)))))) | -16.9 | 38.8 |
| GCTTACCGAAAGGTAGC (((.(((....)))))) | -19.8 | 53 |
| GCTTACGAAAGTAAAGC ((((((....))).))) | -23.8 | 49.6 |

| Sequence | folding enthalpy [1] [kcal/mol] | Tm [2] [°C] |
| --- | --- | --- |
| GCTTACGAAAGTAGAAGC ((((((....)))..))) | -24.3 | 38.2 |
| GCTTACGAAAGTATAAGC ((((((....)))..))) | -28.6 | 38.3 |
| GCTTACGGAAACGTAGGC ((.((((....)))).)) | -27.2 | 50 |
| GCTTAGCGAAAGCAATGC ((.(.((....)).).)) | -11.7 | 31.9 |
| GCTTAGCGAAAGCACAGC (((..((....))..))) | -15.8 | 38.6 |
| GCTTAGCGAAAGCCAGGC ((.(.((....)).).)) | -12.6 | 34.5 |
| GCTTAGCGAAAGCGAAGC ((((.((....)).)))) | -22.4 | 60.8 |
| GCTTAGCGAAAGCGATGC ((.(.((....)).).)) | -18.6 | 59.5 |
| GCTTAGCGAAAGCGCAGC (((..((....))..))) | -17.6 | 46.9 |
| GCTTAGCGAAAGCTCAGC (((.(((....))).))) | -33.7 | 49.1 |
| GCTTAGCGAAAGCTGAGC (((.(((....))).))) | -45.6 | 57.6 |
| GCTTAGCGAAAGCTGCGC ((..(((....)))..)) | -19.3 | 54.9 |
| GCTTAGCGAAAGCTGGGC ((..(((....)))..)) | -20.1 | 51.8 |
| GCTTAGCGAAAGCTGTGC ((..(((....)))..)) | -16.4 | 39.7 |
| GCTTAGTCGAAAGACAGC (((..(((....)))))) | -17.2 | 40.3 |
| GCTTATCGAAAGATGAGC (((.(((....))).))) | -54.6 | 50.6 |
| GCTTATCGAAAGATTAGC (((.(((....))).))) | -35.9 | 44.8 |
| GCTTATGGAAACGTAAGC (((((.(....).))))) | -44 | 45.1 |
| GCTTCAGGAAACCGAAGC (((((.(....).))))) | -35.9 | 46.3 |
| GCTTCCCCGAAAGGGAGC (((..(((....)))))) | -19.2 | 46.6 |
| GCTTCCGAAAGGAAAGC ((((((....))).))) | -38.7 | 54.3 |
| GCTTCCGAAAGGACTAGC ((((((....)))..))) | -16.2 | 35.7 |
